Experimental data: publication PMC7885995 (Oncogene, 2020)

Tests used:
GBM PDX lines = assay: BAPTA calcium chelation before MED2; format: cell-based, human; settings: BAPTA pretreatment, low concentrations, 5-hour CTL2/MED2; X1441, JX39, JX59
How it was run: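 Cells were pretreated with BAPTA-AM and then exposed to CTL2 or MED2 for 5 h, at 2.5 μM for X1441 and 5 μM for JX39 and JX59, with relative viability as read-out. For SYTOX, cells were pretreated with 50μM BAPTA and given peptide for 1.5 h. Percent SYTOX-positive cells was scored on the Xcyto10 image cytometer at 4X. Analysis used two-way ANOVA with Tukey's test.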

PARP1 cleavage in XD456 = assay: PARP1 cleavage immunoblot; format: cell-based, human; settings: XD456, 3μM MED2, 5 and 24 hours
[1] = system: X1441 (proneural GBM PDX); assay: Cell viability; format: cell-based, human; settings: X1441, 2.5μM MED2, 72 h, n=4
How it was run: (§1)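 1 × 10^4 Trypan blue-counted live cells were plated in 90 μL medium in 4 replicates; PDX cells were kept in neurosphere medium and NHAs in standard medium. Peptide (PBS-reconstituted, added as 10X in medium) went on 2 h after plating. CellTiter-Glo ATP luminescence was read at 72 h. MED2 RLU was normalized to CTL2 (5 μM for 1–5 μM; 10 μM for 10 μM). GI50 was interpolated from a standard curve.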

JX39 (classical GBM PDX) = assay: Cell viability; format: cell-based, human; settings: JX39, 5μM MED2, normalized to 5μM CTL2, 72 h, n=4
How it was run: as §1

JX12 (classical GBM PDX) = assay: Cell viability; format: cell-based, human; settings: JX12, 5μM MED2, normalized to 5μM CTL2, 72 h, n=4
How it was run: as §1

[2] = system: intracellular calcium in XD456; assay: Fluo-4 calcium imaging; format: cell-based, human; settings: XD456, 3μM, serial imaging over two hours
How it was run: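 1 × 10^5 XD456 cells were attached in 24-well plates and loaded at 37C for 1.5 h in 1X Fluo-4 direct calcium assay buffer with 5mM probenecid. SYTOX and then 3μM CTL2 or MED2 were added. Serial live images, including one taken before peptide, were acquired at 10X on an EVOS FL using GFP and RFP channels.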

JX14 (classical GBM PDX) = assay: Cell viability; format: cell-based, human; settings: JX14, 10μM MED2, normalized to 10μM CTL2, 72 h, n=4
How it was run: as §1

XD456 = assay: Time-lapse imaging and SYTOX uptake; format: cell-based, human; settings: XD456, 3μM, time-lapse imaging
How it was run: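 XD456 cells were given 3μM MED2 and tracked by time-lapse still frames at 10X. For membrane permeabilization, cells received 5μM CTL2 or MED2 and were imaged every 5 min for 125 min at 20X. Imaging was on CellInsight CX7 in a heated CO2 chamber using Hoechst and SYTOX orange channels. Mean SYTOX intensity per cell was scored from n>400 cells.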

[3] = system: caspase 3/7 activation in GBM cells; assay: Caspase 3/7 activation; format: cell-based, human
How it was run: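 Cells pretreated with 1–200μM QVD-OPh or 100μM Z-VAD-FMK received MED2 or CTL2. They were lifted with their media and stained for 30 min at RT with CellEvent green caspase 3/7 dye, Annexin-V AlexaFluor 647 and SYTOX orange in Annexin-V binding buffer. Imaging was on Xcyto10 at 4X with channel compensation. Read-out was mean caspase fluorescence per cell relative to CTL2 (n>5000 cells).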

[4] = system: normal human astrocytes (NHAs); assay: Cell viability; format: cell-based; settings: CellTiter-Glo, 72 h
How it was run: as §1

[5] = system: JX59 (mesenchymal GBM PDX); assay: Cell viability; format: cell-based, human; settings: JX59, 10μM MED2, normalized to 10μM CTL2, 72 h, n=4
How it was run: as §1

[6] = system: GBM PDX lines (proneural, classical, mesenchymal subtypes); assay: Cell viability, statements for groups of GBM PDX lines; format: cell-based, human; settings: multiple PDX subtypes, 5μM CTL2/MED2, 9 hours, p>0.05
[7] = system: XD456 (proneural GBM PDX); assay: Cell viability; format: cell-based, human; settings: XD456, 2.5μM MED2, 72 h, n=4
How it was run: as §1

[8] = system: JX22 (mesenchymal GBM PDX); assay: Cell viability; format: cell-based, human; settings: JX22, 10μM MED2, normalized to 10μM CTL2, 72 h, n=4
How it was run: as §1

[9] = system: X1016 PDX implanted into the brain of athymic nude mice; assay: In vivo MED2-CY7 accumulation in orthotopic GBM PDX; set-up: species or system mouse; settings: tail-vein, 3 hours, Pearl / Odyssey CLx imaging
How it was run: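 6-week-old female athymic nude mice were stereotactically implanted with 5 × 10^5 X1016 cells into the caudate putamen 1 week before dosing. They were sorted by bioluminescence for similar tumor burden and randomized, unblinded, to two doses of Cy7-labeled peptide. Peptide in 100 μL saline went by tail vein, with sacrifice at 3 h. Brains were formalin-fixed, cut into 5 mm coronal slices and imaged on Pearl. Paraffin sections were H&E-stained or imaged on Odyssey CLx at […].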

athymic nude mice = assay: In vivo MED2-CY7 biodistribution, tumor-naïve mice; set-up: species or system mouse; settings: 3 hours

`CC(=O)OCOC(=O)CN(CC(=O)OCOC(C)=O)c1ccccc1OCCOc1ccccc1N(CC(=O)OCOC(C)=O)CC(=O)OCOC(C)=O` [BAPTA, BAPTA-AM] was tested, and the “protection against MED2 cytotoxicity” value (GBM PDX lines) was “no protective effects”.
`CC(C)C[C@H](NC(=O)[C@H](CCCCN)NC(=O)[C@H](Cc1ccccc1)NC(=O)[C@H](CO)NC(=O)[C@H](CCCCN)NC(=O)[C@H](CCCCN)NC(=O)[C@H](Cc1ccccc1)NC(=O)[C@H](CO)NC(=O)[C@H](Cc1ccccc1)NC(=O)[C@H](CCCNC(=N)N)NC(=O)[C@H](CCCCN)NC(=O)[C@H](CCCCN)NC(=O)[C@H](CCCCN)NC(=O)[C@H](CCCCN)NC(=O)[C@H](CCCCN)NC(=O)[C@@H](N)CSC1CC(=O)N(CCC(=O)N[C@@H](Cc2ccc(O)cc2)C(=O)NCC(=O)N[C@@H](CCCNC(=N)N)C(=O)N[C@@H](CCCCN)C(=O)N[C@@H](CCCCN)C(=O)N[C@@H](CCCNC(=N)N)C(=O)N[C@@H](CCCNC(=N)N)C(=O)N[C@@H](CCC(N)=O)C(=O)N[C@@H](CCCNC(=N)N)C(=O)N[C@@H](CCCNC(=N)N)C(=O)N[C@@H](CCCNC(=N)N)C(N)=O)C1=O)C(=O)N[C@@H](CO)C(=O)NCC(=O)N[C@@H](Cc1ccccc1)C(=O)N[C@@H](CO)C(=O)N[C@@H](Cc1ccccc1)C(=O)N[C@@H](CCCCN)C(=O)N[C@@H](CCCCN)C(=O)N[C@@H](CC(N)=O)C(=O)N[C@@H](CCCCN)C(=O)N[C@@H](CCCCN)C(N)=O` (some centres unmarked) [MED2] was tested, and the PARP1 cleavage pattern (PARP1 cleavage in XD456) was “loss of both 122kD and 89kD bands with the formation of an approximately 72 kD band”, the reduction in viability [1] was over 50% and the reduction in viability (JX39 (classical GBM PDX)) was over 50%. The reduction in viability (JX12 (classical GBM PDX)) was over 50%, the “Fluo-4 intensity (intracellular calcium)” value [2] was “increased within minutes” and the reduction in viability (JX14 (classical GBM PDX)) was over 50%. The “onset of morphological effects and signs of cellular injury” value (XD456) was at most 1 hour, the “caspase 3/7 activation compared with CTL2” value ([3]; MED2 treatment, P<0.001, n>5000) was “increased caspase 3/7 activation” and the “change in NHA viability” value ([4]; 5μM and 10μM) was “increases in viability”. For the same compound, the “toxicity in NHAs” value ([4]; 10μM) was “no toxicity”, the reduction in viability [5] was over 50% and the “inhibition of viability in adherent vs suspension cells” value [6] was “equally effective”. For the same compound, the reduction in viability [7] was over 50% and the reduction in viability [8] was over 50%.
With `CC(C)[C@H](NC(=O)c1ccc2ccccc2n1)C(=O)N[C@@H](CC(=O)O)C(=O)COc1c(F)cccc1F` [QVD-OPh, reference compound] the “reduction in MED2-induced caspase 3/7 activation” value ([3]; doubled QVD-OPh (200μM), n>5000) was 50%.
“KKKKKRFSFKKSFKLSGFSFKKNKK-LC- K(Lumiprobe CY7) [MED2-CY7]” was tested, and the “fluorescence in tumor-burdened regions of the brain compared to normal brain” value [9] was “substantial increases”, the “organs with greatest fluorescence intensity per mg tissue” value (athymic nude mice; 5 or 10 nanomoles, tail-vein, LI-COR Pearl, n=3 per dose group) was “kidney, liver, small and large intestines” and the brain partitioning (athymic nude mice; 5 or 10 nanomoles, tail-vein, n=3 per dose group) was “only a small percentage of total peptide reaching the brain”. For the same compound, the “increase in brain (periventricular) fluorescence per mg tissue, 10nmol vs 5nmol” value (athymic nude mice; tail-vein injection, tumor-naïve nude mice, Pearl imaging, n=3, p=0.026) was “greater than threefold”.
